Statin myotox sup: suppression of simvastatin myotoxicity. rescue of ATP level, % at 7.49 µM. C2C12 myotubes + simvastatin, ATP luminescence, 48 h; scaled: DMSO 0, geranylgeraniol control 100. 0.78% of 330,000 active. AID 602340;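 active = mean ATP rescue above about 67%, or every replicate alone reaching that limit, limit read from the data, passing the limit was not always enough; inconclusive = no clear call, values can overlap the other calls; inactive = mean under the limit and some replicate under it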;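 also: myotubes were challenged with 10 µM simvastatin during compound exposure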
E-sel inducer: induces E-selectin expression in human endothelial cells | P16581 | HUVEC E-selectin immunofluorescence imaging; normalized: neutral wells 0, TNF-alpha wells 100 | activation, % at 7.58 µM | 0.37% of 260,000 active;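 active = mean E-selectin-positive cell signal at least 10% of the positive control, reached in at least 60% of replicates, without over 20% cell loss; inconclusive = no rule given, readout overlaps actives, possibly toxicity-flagged; inactive = the rest, including those meeting only one limit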
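Read-out basis: % PE-positive cells; Test system: HUVEC primary endothelial cells; Technique: immunofluorescence imaging; Dosing: single-point compound dose.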
DENV2 CPE: inhibitors of DENV2 cytopathic effect. DENV2-infected cells, cytopathic effect rescue, plate reader. 1.7% of 350,000 active. CPE inhibition, % at 9.99 µM. AID 651640; in the data active = CPE inhibition above about 20%, passing the limit was not always enough; inconclusive = no clear call, values can overlap the other calls; tested in BHK-21 cells
PglD DTNB: PglD (C. jejuni) enzyme inhibition | purified PglD enzyme, DTNB colorimetric CoA detection | 0.098% of 360,000 active | inhibition, % at 12.5 µM | AID 602405; in the data active = inhibition above about 16%, passing the limit was not always enough; inconclusive = no clear call, values can overlap the other calls
FGF22 binding: FGF22 (human) thermal shift binding. 1.5% of 340,000 active. Q9HCT0. activity (Tm shift, normalised), % at 9.99 µM. recombinant FGF22 thermal shift, SYPRO orange fluorescence; percent of sucrose octasulfate shift, DMSO zero;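 active = mean Tm shift, scaled 0 neutral to 100 positive control, at about 1.3% or above, every replicate too, limit read from the data; inconclusive = no clear call, values can overlap the other calls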
Target sequence (Q9HCT0 whole entry, looked up): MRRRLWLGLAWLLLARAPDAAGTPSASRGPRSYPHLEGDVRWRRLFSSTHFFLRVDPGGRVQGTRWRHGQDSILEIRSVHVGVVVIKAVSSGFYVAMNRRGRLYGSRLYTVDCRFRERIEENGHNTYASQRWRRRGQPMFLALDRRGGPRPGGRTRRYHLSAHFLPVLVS
XiGFP reactiv: activators of X-chromosome reactivation in mouse fibroblasts; XiGFP mouse fibroblasts, % GFP-positive cells imaging, 3 d; cells co-treated with 5-aza-dC sensitizer; scaled so ellipticine positive control = 100%; 0.055% of 360,000 active; activation, % at 7.58 µM;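 active = mean normalized replicate activation at least 10% and every replicate at or above 10%; inconclusive = only one of the two criteria met; inactive = mean below 10% and not all replicates reach 10%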
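System: 68-5-11 XiGFP fibroblast line; Timing: 3 days compound exposure; Compound dosing: one concentration, pinned; Benchmarks: positive control ellipticine, 6 µM final; Buffer or medium: DMEM containing 5-aza-dC.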
A number is an active result; n = inactive; u = inconclusive; x = no result shown; ! = not active in a repeat. The list is not random: actives were taken first. Their share in the collection is about 3.3%.

SMILES	Statin myotox sup	E-sel inducer	DENV2 CPE	PglD DTNB	FGF22 binding	XiGFP reactiv
COc1cc(/C=N/NC(=O)c2ccncc2)ccc1OC(=O)c1ccccc1Cl	x	x	n	x	43.4	n
CCN(c1ccccc1)S(=O)(=O)c1ccc(C(=O)N2CCN(c3ccccc3F)CC2)cc1	n	x	52.7	n	n	n
CN(C(=O)CCc1nnc(CCCCc2ccccc2)o1)C1CC(C)(C)NC(C)(C)C1	x	x	n	x	n	n
CO[C@H]1CN(C)C(=O)c2cc(NC(=O)NC3CCCCC3)ccc2OC[C@@H](C)N(CC2CCOCC2)C[C@@H]1C	n	n	n	n	n	n
Cc1ccc(-c2nc(NC(=O)c3cc(C(C)(C)C)nn3C)sc2C)cc1Cl	n	n	55	n	n	n
Cc1noc(C)c1S(=O)(=O)Nc1ccc2c(c1)C(=O)N([C@@H](C)CO)C[C@@H](C)[C@H](CN(C)C(=O)CCCN(C)C)OCCCC[C@H](C)O2	x	n	x	n	n	n
C=CCC(NC(=O)c1ccc(C#N)cc1)C(=O)NCCC (stereo not given)	n	n	49	n	n	n
O=S(=O)(N[C@H]1CC[C@@H](CCn2cc(C3(O)CCCC3)nn2)O[C@H]1CO)c1ccc(Cl)cc1	n	n	n	n	n	n
O=[N+]([O-])c1cccnc1N1CCN(Cc2ccc3c(c2)OCO3)CC1	n	n	34.3	n	n	n
COc1ccc(NC(=O)c2cc(C3CCCCN3C(=O)c3cc(C(C)(C)C)nn3C)on2)c(C)c1 (stereo not given)	n	n	48.0	n	n	n
COc1ccccc1-c1ccc([C@H]2[C@@H](CO)N3CCCCN(C(=O)NC4CCCC4)C[C@H]23)cc1	n	n	23.2	n	n	n
O=S(=O)(c1ccccc1)N1CCCCN2[C@H](CO)[C@H](c3ccc(-c4cncnc4)cc3)[C@@H]2C1	x	n	33.3	n	n	n
CCN(CC)S(=O)(=O)c1cccc(C(=O)c2c(C)cc3ccccn23)c1	x	x	n	x	43	n
O=C(c1ccc2c(c1)OCO2)N1CC2(C1)[C@H](c1ccccc1)[C@H](CO)N2C(=O)C1CC1	x	n	38	x	x	n
CC(C)NC(=O)N(C)C[C@@H]1Oc2ncc(-c3cc4ccccc4o3)cc2C(=O)N([C@H](C)CO)C[C@@H]1C	n	n	n	n	n	n
CC(C)CNc1ncnc2[nH]ncc12	n	n	n	x	44	n
C[C@@H]1CCCCO[C@H](CN(C)S(=O)(=O)c2ccc(Cl)cc2)[C@@H](C)CN([C@@H](C)CO)C(=O)c2cc(NS(=O)(=O)c3cn(C)cn3)ccc2O1	x	n	u	n	n	n
C[C@H]1CN([C@@H](C)CO)C(=O)CCCn2nncc2CO[C@@H]1CN(C)C(=O)C1CC1	n	n	n	n	n	n
Cc1ccc(S(=O)(=O)Nc2cccc3c2O[C@@H](CN(C)Cc2ccc(C(F)(F)F)cc2)[C@H](C)CN([C@@H](C)CO)C3=O)cc1	78	n	n	n	n	n
O=C(NC1CCCC1)N[C@H]1C=C[C@@H](CC(=O)N2CCOCC2)O[C@@H]1CO	n	n	36	n	n	n
COc1ccc(CNC(=O)C2CCN(S(=O)(=O)c3ccccc3)CC2)cc1	x	n	n	n	n	n
CCC(=O)N[C@@H]1CC[C@@H](CC(=O)NCC2CCCCC2)O[C@H]1CO	n	n	n	n	n	n
O=C(C[C@H]1C=C[C@@H](NC(=O)CN2CCOCC2)[C@H](CO)O1)NC1CCCCC1	n	n	n	n	n	n
COC(=O)[C@@H]1[C@@H](CO)[C@@H]2Cn3c(ccc(-c4ccccc4F)c3=O)[C@@H]2N1C(=O)c1cnccn1	n	n	n	n	n	n
O=C(Cc1cccc([N+](=O)[O-])c1)Nc1cccc(C(=O)N2CCCC2)c1	n	n	n	n	n	n
SMILES	Statin myotox sup	E-sel inducer	DENV2 CPE	PglD DTNB	FGF22 binding	XiGFP reactiv
Cc1ccc(N(Cc2cc3ccccc3[nH]c2=O)C(=O)c2cccs2)cc1C	101	n	n	n	n	n
O=C(NCC1CCCO1)c1ccccc1OCc1ccc(F)cc1 (stereo not given)	n	x	n	n	n	n
O=C(CCCn1cc([N+](=O)[O-])cn1)N1CCCCC1	n	n	n	n	n	n
O=C(Nc1cccc2ccccc12)OCc1ccccc1	n	n	u	n	44	n
Cc1c(C#N)c(O)n(CCO)c(=O)c1N=Nc1ccc(S(N)(=O)=O)cc1	n	n	45	n	n	n
COc1cccc(NC(=O)c2nn(C)c(C(=O)Nc3cccc(OC)c3)c2[N+](=O)[O-])c1	n	n	n	n	n	n
NC(=O)c1cccc(S(=O)(=O)N2CCCCC2)c1	n	x	x	x	n	x
C[C@@H]1CN([C@H](C)CO)C(=O)c2cccc(NC(=O)C3CC3)c2O[C@@H]1CN(C)Cc1ccc(C(=O)O)cc1	n	n	n	n	n	n
O=C(C[C@@H]1C[C@@H]2c3cc(NC(=O)c4ccc5c(c4)OCO5)ccc3O[C@@H]2[C@H](CO)O1)NCc1cc(F)ccc1F	n	n	n	n	n	n
O=C(C1CCOCC1)N1C[C@H]2[C@@H](c3ccccc31)[C@@H](CO)N2Cc1ccc(Cl)cc1	n	n	n	n	n	n
NCC[C@@H]1CC[C@@H](NC(=O)C2CCC2)[C@@H](CO)O1	n	n	n	n	n	n
Cc1ccc(-c2nn(-c3ccccc3Cl)cc2C(=O)NCC2CCCO2)cc1 (stereo not given)	x	x	30	x	n	n
N#C[C@H]1[C@@H](c2ccccc2C2=CCCCC2)[C@@H](CO)N1C(=O)c1cccc(F)c1	x	n	n	x	n	n
C[C@@H]1CN([C@@H](C)CO)C(=O)CCCn2nncc2CO[C@@H]1CN(C)CC1CCCCC1	n	n	59	n	n	n
C[C@H](CO)N1C[C@H](C)[C@H](CN(C)C(=O)Nc2ccc(C(F)(F)F)cc2)Oc2ccc(NC(=O)Cc3cn(C)c4ccccc34)cc2C1=O	x	n	n	n	n	n
COc1ccc(NC(=O)N2[C@@H]3CNC[C@H]2C3c2ccc(-c3ccc(C)cc3)cc2)cc1 (stereo not given in full)	x	n	32.7!	x	x	n
C[C@H](CO)N1C[C@H](C)[C@H](CN(C)C(=O)Nc2ccc(F)cc2)OCCCC[C@H](C)Oc2ccc(NC(=O)Cc3ccccc3)cc2C1=O	107	n	n	n	n	n
C[C@H]1CCCCO[C@H](CN(C)Cc2ccc(C(=O)O)cc2)[C@@H](C)CN([C@@H](C)CO)C(=O)c2cc(NC(=O)c3ccncc3)ccc2O1	x	n	n	n	n	n
O=C(Nc1cccc(C(F)(F)F)c1)c1csc(COCCO)n1	n	n	24.3	n	n	n

Compound activity deposited in PubChem by Broad Institute.
